Measurements: ChEMBL document CHEMBL2424619, “Small-molecule ligands of methyl-lysine binding proteins: optimization of selectivity for L3MBTL3” (J Med Chem, 2013)

Key:
PHD finger protein 23 = PHD finger protein 23 (Homo sapiens, UniProt Q9BUL5); test: Inhibition of PHF23 (unknown origin) after 30 mins by AlphaScreen assay
In short: (§1)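 AlphaScreen competition with histone peptide. Compounds in 3-fold, 10-point dilutions, top 10 or 30 μM; buffer 20 mM Tris pH 8.0, 25 mM NaCl, 2 mM DTT, 0.05% Tween-20. Protein-peptide mix 30 min RT, then streptavidin donor plus nickel-chelate acceptor beads (GST acceptor beads for GST-tagged PHF23, JARID1A) 30 min RT dark. Protein-free His6-biotin peptide counterscreen.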

TP53-binding protein 1 = TP53-binding protein 1 (Homo sapiens, UniProt Q12888); test: Inhibition of 53BP1 (unknown origin) after 30 mins by AlphaScreen assay
Chain of TP53-binding protein 1 (Q12888 whole entry): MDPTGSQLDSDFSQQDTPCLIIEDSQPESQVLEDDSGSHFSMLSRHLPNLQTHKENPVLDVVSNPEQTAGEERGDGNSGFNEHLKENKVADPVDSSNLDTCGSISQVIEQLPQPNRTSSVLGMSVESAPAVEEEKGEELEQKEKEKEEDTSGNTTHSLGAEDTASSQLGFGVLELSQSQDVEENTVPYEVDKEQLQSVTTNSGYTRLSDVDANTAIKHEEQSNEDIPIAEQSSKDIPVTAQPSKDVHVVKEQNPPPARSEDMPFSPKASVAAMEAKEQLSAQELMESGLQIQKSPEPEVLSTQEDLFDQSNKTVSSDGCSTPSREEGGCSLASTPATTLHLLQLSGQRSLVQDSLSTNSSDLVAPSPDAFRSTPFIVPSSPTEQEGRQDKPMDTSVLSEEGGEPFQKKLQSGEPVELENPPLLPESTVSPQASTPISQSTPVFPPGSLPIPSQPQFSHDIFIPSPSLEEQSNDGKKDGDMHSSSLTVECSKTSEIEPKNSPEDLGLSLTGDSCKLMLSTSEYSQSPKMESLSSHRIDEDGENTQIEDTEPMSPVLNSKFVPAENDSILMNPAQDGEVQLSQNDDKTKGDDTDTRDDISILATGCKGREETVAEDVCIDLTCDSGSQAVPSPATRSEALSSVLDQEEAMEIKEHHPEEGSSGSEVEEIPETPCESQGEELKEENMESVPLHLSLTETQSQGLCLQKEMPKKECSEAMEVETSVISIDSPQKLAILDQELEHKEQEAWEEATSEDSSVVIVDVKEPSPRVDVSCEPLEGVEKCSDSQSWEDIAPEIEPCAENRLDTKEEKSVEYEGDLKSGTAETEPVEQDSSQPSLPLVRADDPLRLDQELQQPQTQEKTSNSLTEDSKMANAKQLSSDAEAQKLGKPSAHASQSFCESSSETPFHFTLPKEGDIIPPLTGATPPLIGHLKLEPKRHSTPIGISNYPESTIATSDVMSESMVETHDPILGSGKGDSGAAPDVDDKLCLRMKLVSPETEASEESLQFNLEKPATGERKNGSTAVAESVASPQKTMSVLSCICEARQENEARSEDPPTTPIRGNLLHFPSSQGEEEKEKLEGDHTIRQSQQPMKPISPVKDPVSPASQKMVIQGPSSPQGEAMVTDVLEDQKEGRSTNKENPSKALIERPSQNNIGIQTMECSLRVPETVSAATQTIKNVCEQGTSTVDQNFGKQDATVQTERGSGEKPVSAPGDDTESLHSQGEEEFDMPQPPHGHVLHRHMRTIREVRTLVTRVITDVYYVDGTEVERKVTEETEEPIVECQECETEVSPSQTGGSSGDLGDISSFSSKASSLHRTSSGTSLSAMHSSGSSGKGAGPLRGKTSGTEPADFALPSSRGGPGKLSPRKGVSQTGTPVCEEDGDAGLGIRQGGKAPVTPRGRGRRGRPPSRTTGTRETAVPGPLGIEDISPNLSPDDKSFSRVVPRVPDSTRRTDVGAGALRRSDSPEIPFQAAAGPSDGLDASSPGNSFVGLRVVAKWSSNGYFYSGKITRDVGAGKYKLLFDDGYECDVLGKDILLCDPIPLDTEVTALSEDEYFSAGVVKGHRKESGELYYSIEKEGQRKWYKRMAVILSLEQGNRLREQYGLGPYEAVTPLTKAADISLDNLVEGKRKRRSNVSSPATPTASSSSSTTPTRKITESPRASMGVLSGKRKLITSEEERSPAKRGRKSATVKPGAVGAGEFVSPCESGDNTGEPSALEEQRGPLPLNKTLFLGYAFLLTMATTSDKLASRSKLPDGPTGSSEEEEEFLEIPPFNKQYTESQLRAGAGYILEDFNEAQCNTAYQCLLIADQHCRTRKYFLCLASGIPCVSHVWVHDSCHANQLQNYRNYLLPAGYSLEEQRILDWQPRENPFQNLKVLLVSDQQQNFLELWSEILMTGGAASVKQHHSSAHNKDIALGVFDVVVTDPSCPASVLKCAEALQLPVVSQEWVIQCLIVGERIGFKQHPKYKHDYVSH
In short: as §1, with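 “dark. […]” for “dark.”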

[1] = molecular target: T1, E3 ubiquitin-protein ligase UHRF1 (Homo sapiens, UniProt Q96T88); test: Inhibition of UHRF1 (unknown origin) after 30 mins by AlphaScreen assay
T1 sequence (Q96T88 whole entry): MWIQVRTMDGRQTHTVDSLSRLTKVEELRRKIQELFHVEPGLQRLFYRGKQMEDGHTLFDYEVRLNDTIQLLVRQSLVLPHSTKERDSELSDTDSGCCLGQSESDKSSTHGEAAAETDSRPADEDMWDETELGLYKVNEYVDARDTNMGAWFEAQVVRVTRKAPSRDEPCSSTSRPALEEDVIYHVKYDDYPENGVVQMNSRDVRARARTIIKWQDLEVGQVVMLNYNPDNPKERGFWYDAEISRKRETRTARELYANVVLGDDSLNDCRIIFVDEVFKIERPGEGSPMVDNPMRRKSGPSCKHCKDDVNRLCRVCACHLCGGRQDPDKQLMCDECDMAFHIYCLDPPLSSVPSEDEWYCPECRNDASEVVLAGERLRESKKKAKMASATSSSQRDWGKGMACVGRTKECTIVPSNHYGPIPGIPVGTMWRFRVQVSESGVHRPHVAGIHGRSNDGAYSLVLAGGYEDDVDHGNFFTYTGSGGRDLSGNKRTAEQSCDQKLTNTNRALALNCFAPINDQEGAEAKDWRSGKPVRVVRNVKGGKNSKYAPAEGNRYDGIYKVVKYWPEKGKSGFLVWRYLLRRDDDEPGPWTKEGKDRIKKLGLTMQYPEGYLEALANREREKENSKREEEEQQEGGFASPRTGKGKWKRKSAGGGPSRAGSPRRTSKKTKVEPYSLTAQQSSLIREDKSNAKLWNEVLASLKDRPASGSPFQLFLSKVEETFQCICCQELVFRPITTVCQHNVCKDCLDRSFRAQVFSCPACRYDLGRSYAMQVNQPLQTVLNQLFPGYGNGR
In short: as §1, with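 “dark. […]” for “dark.”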

[2] = molecular target: MBT domain-containing protein 1 (Homo sapiens, UniProt Q05BQ5); test: Inhibition of MBTD1 (unknown origin) after 30 mins by AlphaScreen assay; in short: as §1
Chain of MBT domain-containing protein 1 (Q05BQ5 whole entry, the tested form may be a part): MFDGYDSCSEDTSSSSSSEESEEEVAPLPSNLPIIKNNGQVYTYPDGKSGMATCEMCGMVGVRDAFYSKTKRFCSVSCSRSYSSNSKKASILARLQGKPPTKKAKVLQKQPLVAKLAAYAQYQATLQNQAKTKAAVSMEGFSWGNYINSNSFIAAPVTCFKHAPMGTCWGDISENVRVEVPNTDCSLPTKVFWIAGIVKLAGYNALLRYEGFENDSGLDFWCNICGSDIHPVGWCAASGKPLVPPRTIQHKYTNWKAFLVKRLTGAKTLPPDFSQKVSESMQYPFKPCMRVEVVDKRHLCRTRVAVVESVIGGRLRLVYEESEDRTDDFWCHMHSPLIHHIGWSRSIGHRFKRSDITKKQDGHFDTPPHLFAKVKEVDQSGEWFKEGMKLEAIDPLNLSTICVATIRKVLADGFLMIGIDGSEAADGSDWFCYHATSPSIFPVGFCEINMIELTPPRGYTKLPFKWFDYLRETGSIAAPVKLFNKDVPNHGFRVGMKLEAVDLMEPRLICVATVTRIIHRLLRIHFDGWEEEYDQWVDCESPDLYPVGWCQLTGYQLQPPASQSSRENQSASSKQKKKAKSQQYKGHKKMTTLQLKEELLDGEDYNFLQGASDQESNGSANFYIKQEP

[3] = molecular target: T2, Scm-like with four MBT domains protein 1 (Homo sapiens, UniProt Q9UHJ3); test: Inhibition of SFMBT1 (unknown origin) after 30 mins by AlphaScreen assay
T2 sequence (Q9UHJ3 whole entry): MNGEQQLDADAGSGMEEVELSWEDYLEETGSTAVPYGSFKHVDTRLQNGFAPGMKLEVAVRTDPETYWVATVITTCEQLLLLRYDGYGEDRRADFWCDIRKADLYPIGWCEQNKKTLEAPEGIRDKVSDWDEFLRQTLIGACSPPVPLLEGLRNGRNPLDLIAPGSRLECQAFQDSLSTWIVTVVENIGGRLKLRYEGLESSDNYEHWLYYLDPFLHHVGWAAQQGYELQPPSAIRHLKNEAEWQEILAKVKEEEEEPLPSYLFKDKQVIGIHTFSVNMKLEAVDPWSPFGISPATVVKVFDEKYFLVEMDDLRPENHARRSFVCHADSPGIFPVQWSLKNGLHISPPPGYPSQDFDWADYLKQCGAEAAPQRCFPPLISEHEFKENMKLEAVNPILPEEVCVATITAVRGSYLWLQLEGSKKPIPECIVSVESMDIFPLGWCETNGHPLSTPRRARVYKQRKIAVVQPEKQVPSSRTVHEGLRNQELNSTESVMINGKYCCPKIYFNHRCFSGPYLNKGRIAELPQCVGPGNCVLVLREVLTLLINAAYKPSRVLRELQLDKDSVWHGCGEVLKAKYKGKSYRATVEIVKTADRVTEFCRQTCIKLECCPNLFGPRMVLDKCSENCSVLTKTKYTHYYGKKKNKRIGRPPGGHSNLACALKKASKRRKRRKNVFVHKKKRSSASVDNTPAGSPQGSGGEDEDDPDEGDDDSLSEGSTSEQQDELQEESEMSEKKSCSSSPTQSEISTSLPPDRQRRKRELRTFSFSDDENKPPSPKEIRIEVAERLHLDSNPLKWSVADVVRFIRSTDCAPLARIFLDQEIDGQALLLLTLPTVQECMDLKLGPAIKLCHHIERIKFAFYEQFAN
In short: as §1, with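 “dark. […]” for “dark.”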

Chain of PHD finger protein 23 (Q9BUL5 whole entry): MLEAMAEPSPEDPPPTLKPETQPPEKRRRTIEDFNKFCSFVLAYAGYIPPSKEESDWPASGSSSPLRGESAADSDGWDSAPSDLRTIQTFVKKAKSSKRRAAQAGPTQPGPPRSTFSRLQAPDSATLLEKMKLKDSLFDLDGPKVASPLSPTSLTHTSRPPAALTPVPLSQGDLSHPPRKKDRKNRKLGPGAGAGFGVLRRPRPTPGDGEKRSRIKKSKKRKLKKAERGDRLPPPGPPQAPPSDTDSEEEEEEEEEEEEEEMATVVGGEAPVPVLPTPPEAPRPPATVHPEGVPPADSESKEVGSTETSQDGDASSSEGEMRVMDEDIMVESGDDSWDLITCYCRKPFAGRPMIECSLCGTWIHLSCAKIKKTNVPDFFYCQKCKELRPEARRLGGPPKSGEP

IC50 (PHD finger protein 23) [µM]	IC50 (TP53-binding protein 1) [µM]	IC50 [1] [µM]	IC50 [2] [µM]	IC50 [3] [µM]	Structure (SMILES)
> 10	> 10	> 10	> 10	> 10	CCN1Cc2ccc(NC(=O)c3ccc(C(=O)N4CCC(N5CCCC5)CC4)cc3)cc2C1
> 10	> 10	> 10	> 10	> 10	O=C(c1ccc(C(=O)N2CCC(N3CCCC3)CC2)s1)N1CCC(N2CCCC2)CC1
> 10	> 10	> 10	5.1	> 10	CCN1Cc2ccc(NC(=O)c3ccc(C(=O)N4CCC(C5CCCN5)CC4)c(Nc4ccccc4)c3)cc2C1 (stereo not drawn)
> 10	7.4	> 10	8.2	> 10	O=C(c1ccc(N2CCC(N3CCCC3)CC2)cc1)N1CCC(N2CCCC2)CC1
> 10	> 10	> 10	9.7	> 10	O=C(c1ccc(C(=O)N2CCC(N3CCCC3)CC2)cc1)N1CCC(N2CCCCCC2)CC1
> 10	> 10	> 10	> 10	> 10	C[N+]1(C2CCN(C(=O)c3ccc(C(=O)N4CCC(N5CCCC5)CC4)cc3)CC2)CCCC1
> 10	> 10	> 10	> 10	> 10	Nc1cc(C(=O)N2CCC(N3CCCC3)CC2)ccc1C(=O)N1CCC(N2CCCC2)CC1
> 10	4.7	> 10	> 10	> 10	O=C(c1ccccc1C(=O)N1CCC(N2CCCC2)CC1)N1CCC(N2CCCC2)CC1
> 10	> 10	> 10	> 10	> 10	O=C(c1ccc(C(=O)N2CCC(N3CCCC3)CC2)cc1)N1CCC(C2CCNCC2)CC1
> 10	> 10	> 10	5.4	> 10	O=C(c1ccc(S(=O)(=O)N2CCC(N3CCCC3)CC2)cc1)N1CCC(N2CCCC2)CC1
> 10	> 10	> 10	10	> 10	O=C(c1ccc(C(=O)N2CCC(N3CCCC3)CC2)cc1)N1CCC(N2CCCCC2)CC1
> 10	> 10	> 10	> 10	> 10	O=C(c1cccc(C(=O)N2CCC(N3CCCC3)CC2)c1)N1CCC(N2CCCC2)CC1
> 10	> 10	> 10	> 10	> 10	O=C(NCCCN1CCCC1)c1ccc(C(=O)N2CCC(N3CCCC3)CC2)cc1
> 10	8.7	> 10	> 10	> 10	O=C(c1ccc(C(=O)N2CCC(N3CCCC3)CC2)c(NCc2ccccc2)c1)N1CCC(N2CCCC2)CC1
> 10	> 10	> 10	> 10	> 10	O=C(c1ccc(C(=O)N2CC3CNCC3C2)cc1)N1CCC(N2CCCC2)CC1 (stereo not drawn)
> 10	> 10	> 10	> 10	> 10	CN1CCN2CC(NC(=O)c3ccc(C(=O)N4CCC(N5CCCC5)CC4)cc3)CC2C1 (stereo not drawn)

IC50 (PHD finger protein 23) [µM]	IC50 (TP53-binding protein 1) [µM]	IC50 [1] [µM]	IC50 [2] [µM]	IC50 [3] [µM]	Structure (SMILES)
> 10	> 10	> 10		> 10	O=C(c1ccc(C(=O)N2CCC(N3CCCC3)CC2)cc1)N1CCC(C2CCCN2)CC1 (stereo not drawn)
> 10	> 10	> 10	> 10	> 10	O=C(c1ccc(C(=O)N2CC3CCC(C2)C3N2CCCC2)cc1)N1CC2CCC(C1)C2N1CCCC1 (stereo not drawn)
> 10	> 10	> 10	> 10	> 10	O=C(c1ccc(C(=O)N2CC(N3CCCC3)C2)cc1)N1CCC(N2CCCC2)CC1
> 10	> 10	> 10	> 10	> 10	O=C(c1cncc(Br)c1)N1CCC(N2CCCC2)CC1
> 10	> 10	> 10	> 10	> 10	CCN1Cc2ccc(NC(=O)c3ccc(C(=O)N4CC5CCC(C4)C5N4CCCC4)cc3)cc2C1 (stereo not drawn)
> 10	> 10	> 10	> 10	> 10	O=C(c1ccc(C(=O)N2CC3(CCNC3)C2)cc1)N1CCC(N2CCCC2)CC1
> 10	> 10	> 10	> 10	> 10	CN1CCCC1C1CCN(C(=O)c2ccc(C(=O)N3CCC(C4CCCN4C)CC3)cc2)CC1 (stereo not drawn)
> 10	> 10	> 10	6.8	> 10	O=C(c1ccc(C(=O)N2CCC(N3CCCC3)CC2)c(Cc2ccccc2)c1)N1CCC(N2CCCC2)CC1
> 10	10.7	> 10	5.7	> 10	O=C(c1ccc(C(=O)N2CCC(N3CCCC3)CC2)c2ccccc12)N1CCC(N2CCCC2)CC1
> 10	> 10	> 10	> 10	> 10	O=C(c1ccc(C(=O)N2CC3CCC(C2)C3N2CCCC2)cc1)N1CCC(N2CCCC2)CC1 (stereo not drawn)
> 10	> 10	> 10	> 10	> 10	O=C(c1ccc(C(=O)N2CCC(N3CCCC3)CC2)o1)N1CCC(N2CCCC2)CC1
> 10	> 10	> 10	7.8	> 10	O=C(c1ccc(C(=O)N2CCC(N3CCCC3)CC2)c(Br)c1)N1CCC(N2CCCC2)CC1
> 10	> 10	> 10	> 10	> 10	O=C(c1ccc(C(=O)N2CCC(N3CCCC3)CC2)cc1)N1CCCC(N2CCCC2)CC1 (stereo not drawn)
	> 10	> 10	8.1	> 10	O=C(c1ccc(C(=O)N2CCC(N3CCCC3)CC2)cc1)N1CCC(C2CCCCC2)CC1
> 10	> 10	> 10	> 10	> 10	O=C(c1ccc2cc(C(=O)N3CCC(N4CCCC4)CC3)ccc2c1)N1CCC(N2CCCC2)CC1
> 10	> 10	> 10	> 10	> 10	O=C(c1ccc(C(=O)N2CCC(N3CCCC3)CC2)c(-c2ccccc2)c1)N1CCC(N2CCCC2)CC1

Structure (SMILES)	IC50 (PHD finger protein 23) [µM]	IC50 (TP53-binding protein 1) [µM]	IC50 [1] [µM]	IC50 [2] [µM]	IC50 [3] [µM]
O=C(c1ccc(C(=O)N2CCC(N3CCCC3)CC2)c(Nc2ccccc2)c1)N1CCC(N2CCCC2)CC1	> 10	> 10	> 10	9	> 10
